Diaphorase inh – diaphorase inhibition or chemical oxidation counter-screen; diaphorase resazurin-to-resorufin fluorescence, NADH, 16 min; bacterial (C. kluyveri) enzyme, not human; inhibition, % at 20 µM; actives 0.69% (n = 190,000);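 active = primary screen inhibition at 20 µM above a set limit, cut at about 50% in these data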
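Benchmarks: positive control wells lacking NADH, neutral wells with DMSO only. System: bacterial diaphorase enzyme (C. kluyveri). Input: 0.14 U/mL diaphorase, enzyme working solution. Detection: resorufin fluorescence, excitation 544 nm, emission 590 nm. Times: 16-min room-temperature incubation before reading.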
G6PDH CS – L. mesenteroides G6PDH inhibition counter-screen; actives 0.12% (n = 200,000); Purified L. mesenteroides G6PDH, diaphorase/resazurin coupled fluorescence, 45 min; AID 1020; inhibition, % at 5 µM; in the data active = inhibition above about 50%
Diaphorase act – counter-screen for diaphorase-based assays: diaphorase activators and chemical reducers | activation factor at 20 µM | Diaphorase/resazurin coupled assay, resorufin fluorescence, 16 min; active compounds read high; 1 = vehicle wells, 0 = NADH-free wells | AID 1229 | actives 0.005% (n = 190,000);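 active = diaphorase activity raised at least twofold by the compound at 20 µM; inactive = activation factor below 2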
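Material: bacterial diaphorase enzyme (C. kluyveri); amount: enzyme 0.07 U/mL final; reagent: NADH substrate 0.114 mM plus resazurin dye 0.1 mM, final; doses: single compound dose of 20 µM, 1% DMSO final; timing: 16 min enzyme reaction, ambient temperature; measured by: fluorescence of resorufin, 544 nm excitation, 590 nm emission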
PMI activator – phosphomannose isomerase (human) activation; actives 0.005% (n = 190,000); purified human PMI, coupled resazurin fluorescence, 20 min; active compounds read high; 1 = vehicle control, 0 substrate-free wells; activation factor at 20 µM;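 active = activation factor of 2 or more at 20 µM, relative to plate controls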
Target sequence (P34949 whole entry, looked up): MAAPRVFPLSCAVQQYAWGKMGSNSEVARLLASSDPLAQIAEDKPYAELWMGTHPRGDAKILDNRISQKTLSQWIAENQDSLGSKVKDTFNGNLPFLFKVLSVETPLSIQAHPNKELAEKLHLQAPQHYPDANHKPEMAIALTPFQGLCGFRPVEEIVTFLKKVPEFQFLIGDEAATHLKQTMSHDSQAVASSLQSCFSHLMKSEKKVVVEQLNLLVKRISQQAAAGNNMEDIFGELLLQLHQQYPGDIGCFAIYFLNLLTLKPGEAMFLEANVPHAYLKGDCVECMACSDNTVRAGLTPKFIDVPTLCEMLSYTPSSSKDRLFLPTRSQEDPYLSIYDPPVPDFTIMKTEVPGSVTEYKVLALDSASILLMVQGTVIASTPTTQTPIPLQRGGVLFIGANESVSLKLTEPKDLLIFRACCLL
PMI act satM6P – PMI (human) activation, high substrate; P34949; coupled PMI enzyme assay, resazurin fluorescence, 20 min; active compounds read high; 1 = untreated enzyme, 0 = substrate-free blank; activation factor at 20 µM; actives 0.34% (n = 190,000);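 active = activation factor of 2 or more at 20 µM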
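Test system – human PMI in coupled enzyme assay · Timing – 20 min incubation at room temperature · Detection – Diaphorase-driven resazurin-to-resorufin fluorescence, excitation 544, emission 590 nm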
Large screens that a line does not name were inactive. Compounds with a hit are over-represented: about 1.1% of the library has one in this group of screens.

CCC(C(=O)NCc1ccccc1OC)n1nc(C)n2c(cc3occc32)c1=O (stereo unspecified)	none
O=c1c2c3c(sc2n2cnnc2n1Cc1ccccc1)CN(Cc1ccccc1)CC3	PMI act satM6P 2
Oc1ccc(F)c2cccnc12	Diaphorase inh 50, G6PDH CS 65
Cc1cccc(C(=O)Nc2cccc(C(=O)N3CCOCC3)c2)c1	none
N#Cc1sc2nc3c(c(-c4ccco4)c2c1N)CCCC3	Diaphorase inh 52
COc1ccc(C2=C(c3ccc([N+](=O)[O-])cc3)C(=O)OC2)cc1	none
CCN(CC)c1ccc(C=Nc2ccc(C)cc2C)c(O)c1	none
O=C(O)c1cn[nH]c1-c1cccc([N+](=O)[O-])c1	none
CCCSc1cc(NCCOC(C)=O)c([N+](=O)[O-])c2nonc12	none
O=C(O)CCNc1cc2ccccc2cc1C(=O)O	Diaphorase inh 65
O=C(O)C1OC(Oc2c(-c3ccc(O)c(O)c3)oc3cc(O)cc(O)c3c2=O)C(O)C(O)C1O (stereo unspecified)	Diaphorase inh 55
Cc1ccc(N=Cc2cccc(O)c2O)c(C)c1	Diaphorase inh 67, G6PDH CS 54
O=C(NCCCn1ccnc1)c1nn2c(C(F)(F)F)cc(-c3ccccc3)nc2c1Cl	none
CCN/N=C(\Cc1nc2ccccc2[nH]1)c1ccccc1	none
Cc1cc(NC(=O)c2cc([N+](=O)[O-])cc([N+](=O)[O-])c2C)no1	none
O=C(NC1CCCCC1)c1sc(=S)n2c1[nH]c(=O)c1ccccc12	none
CC(C)CN1C(=O)c2ccccc2C1(O)Cc1ccccc1 (stereo unspecified)	PMI act satM6P 2
O=C(NCCOc1ccc(Cl)cc1)C(=O)NCC1CCCO1 (stereo unspecified)	Diaphorase inh 51
NC(=O)[C@@H]1CCCN1Cc1nc(Cc2ccccc2Cl)no1	none
CCN(CC)c1ccc2cc(S(=O)(=O)c3ccc(C)cc3)c(=O)oc2c1	none
C/C(=N\NC(=O)CNc1cccc(C(F)(F)F)c1)c1ccc(Br)cc1	none
CC(=O)NC(c1cccs1)c1cc([N+](=O)[O-])c2cccnc2c1O (stereo unspecified)	G6PDH CS 61
Oc1cc(-c2ccccc2)c2ccccc2c1	Diaphorase inh 84
NC(=S)NNc1cccc2cccnc12	Diaphorase inh 72
S=C1NCCNC(=S)NCCOCCOCCN1	none
C=CCn1c2ccccc2c2nnc(SCN3C(=O)c4ccccc4C3=O)nc21	none
Oc1c(C(Nc2nc3ccccc3s2)c2ccco2)ccc2cccnc12 (stereo unspecified)	none
Cc1ccc(N/N=C(\Cc2nc3ccccc3[nH]2)c2ccccc2)cc1	PMI act satM6P 2.2
O=C(NCC(O)CN1CCOCC1)c1ccc([N+](=O)[O-])cc1 (stereo unspecified)	none
CCCCCCCCNC(=S)NCCN1CCCCC1	none
CC(=O)NC1C(=O)N=C(SCC(=O)Nc2ccc(C(F)(F)F)cc2Cl)NC1=O (stereo unspecified)	none
Cc1cccc(NC2SC(=O)NC2=O)c1 (stereo unspecified)	none
CCN(C(=O)c1coc(=O)c(Br)c1)c1ccc2c(c1)OCO2	Diaphorase inh 66
CCc1ccc(-n2c(C)cc(/C=N/NC(=O)c3ccncc3)c2C)cc1	Diaphorase inh 84
COn1c(C)c(C(C)=O)c2c3nonc3ccc21	Diaphorase inh 53
OCc1ccc(O)c2ncccc12	G6PDH CS 53
CCOc1ccc(NC(=O)C(c2ccccn2)N(C(=O)CCl)c2ccc(OCC)cc2)cc1 (stereo unspecified)	Diaphorase inh 54
c1ccc(-c2cn3nc(-c4ccccc4)cnc3n2)cc1	PMI act satM6P 2.6
Cc1ccc(-n2c(O)c(C=Nc3ccccc3-c3n[nH]c(=S)[nH]c3=O)c3ccccc3c2=O)c(C)c1	Diaphorase inh 72
COC(=O)c1ccc(COc2cc([N+](=O)[O-])cc3cccnc23)o1	none (no result: Diaphorase inh, Diaphorase act, PMI activator, PMI act satM6P)
O=[N+]([O-])c1ccccc1-c1ccc(C(=S)N2CCCC2)o1	Diaphorase inh 53
CC(=O)c1ccc(N2CCN(C(=O)c3cc(-c4cccnc4)nc4ccc(Br)cc34)CC2)cc1	Diaphorase inh 52
Cc1cc(SCC(=O)c2ccc(O)c(O)c2)nc2ccccc12	Diaphorase inh 50
Cc1cc(C)cc(NC(=O)CCN2CCCC2)c1	none
Cc1ccc(NC(N)=S)cc1C	none
O=C(Nc1ccc2c(c1)OCO2)c1ccc(N2CCCC2)c([N+](=O)[O-])c1	none
COc1ccccc1NC1=C(N2CCCCC2)C(=O)c2ccccc2C1=O	none
Cc1ccc(C(=O)CSc2n[nH]c(-c3ccco3)n2)cc1C	Diaphorase inh 54
COc1ccc(-n2c(-c3ccc(Br)cc3)c[n+]3c2CCC3)cc1	none
CCOc1ccccc1NC(=O)c1c(NC(=O)CCC(=O)O)sc2c1CCCCC2	PMI act satM6P 2.1
NC(=S)Nc1cccc2cccnc12	none
O=C1CSc2ccc(C(=O)Nc3cccc(S(=O)(=O)Nc4ccc(Br)cc4)c3)cc2N1	none
Cn1nc(C(=O)NCCOc2ccccc2)c2ccccc2c1=O	none
CC1=C(C(=O)OC(C)C)[C@@H](c2ccc(C)o2)NC(=O)N1	none
O=C(O)c1cccc(NC2=C(Cl)C(=O)c3ccccc3C2=O)c1	G6PDH CS 52
O=C(Cc1ccc(F)cc1)N1CCC(N2CCC(C(=O)N3CCOCC3)CC2)CC1	none
Cc1cc(C)c2nc(NCCCNC(=S)NCCCN(C)C)c(C#N)cc2c1	none
CNC1=C(N(C(C)=O)c2ccc(Br)cc2)C(=O)c2ccccc2C1=O	G6PDH CS 52
O=C(c1cc(-c2cccnc2)nc2ccc(Br)cc12)N1CCN(c2ncccn2)CC1	none
S=C(Nc1ccc2nc(-c3ccccn3)c(-c3ccccn3)nc2c1)N1CCCCCC1	none
O=C(NC(=S)NCCCN1CCOCC1)c1cccc2ccccc12	none
Cc1ccc(-c2nc3sc(C(N)=O)c(N)c3c3c2CCCC3)cc1	PMI act satM6P 2.4
Nc1nn2c(-c3ccccc3)cc(=O)[nH]c2c1N=Nc1ccc(O)cc1	Diaphorase inh 54
CCCCc1noc(-c2c(-c3ccccc3Cl)noc2C)n1	none
S=C(Nc1ccc2nsnc2c1)N1CCCCC1	Diaphorase inh 66

High-throughput results (PubChem BioAssay)
